Measured values published in ChEMBL document CHEMBL1143320, “Benzyldihydroxyoctenone, a novel anticancer agent, induces apoptosis via mitochondrial-mediated pathway in androgen-sensitive LNCaP prostate cancer cells” (Bioorg Med Chem Lett, 2009).
Calls of active or inactive are those of the source.

Tests used:
Assay type in all cases: functional, cell-based
LNCaP [1] = assay: Induction of apoptosis in human LNCAP cells assessed as decrease in procaspase-8 expression at 30 uM after 24 hrs by Western blot
Method in brief: (§1)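 Cells were treated for various times and total cell lysates prepared. Lysates were resolved on 8–14% polyacrylamide gels and immunoblotted with an antibody to each protein, with b-actin as internal control.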

LNCaP [2] = assay: Induction of apoptosis in human LNCAP cells assessed as decrease in Bcl2 levels at 30 uM after 48 hrs by Western blot; method in brief: as §1
LNCaP [3] = assay: Induction of apoptosis in human LNCAP cells assessed as inhibition of PSA protein expression at 30 uM by Western blot; conditions: TDE = time-dependent effect
LNCaP [4] = assay: Induction of apoptosis in human LNCAP cells assessed as inhibition of DHT-induced AR protein expression at 30 uM after 24 hrs by Western blot
Method in brief: (§2)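 LNCaP cells were grown 48 h in RPMI 1640 with 10% FBS, then exposed 24 h to compound given in ethanol. This was followed by 2 h with or without DHT (0.1 and 1 nM). Lysate protein was measured by BCA, run on SDS–PAGE and blotted to nitrocellulose. Blots were probed with primary and peroxidase-conjugated secondary antibodies, with chemiluminescent detection.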

LNCaP [5] = assay: Induction of apoptosis in human LNCAP cells assessed as procaspase-3 cleavage at 30 uM after 24 hrs by Western blot; method in brief: as §1
LNCaP [6] = assay: Induction of apoptosis in human LNCAP cells assessed as inhibition of AR mRNA transcription at 30 uM after 24 hrs by RT-PCR in presence of DHT
Method in brief: (§3)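 Cells were treated as for the blots (24 h compound, then DHT 1.0 nM or none). Total RNA (2 µg) was reverse-transcribed and AR and PSA were quantified by real-time PCR. Relative levels were calculated by the comparative threshold cycle method, with GAPDH as housekeeping gene.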

LNCaP [7] = assay: Induction of apoptosis in human LNCAP cells assessed as inhibition of DHT-induced PSA protein expression at 30 uM after 24 hrs by Western blot; method in brief: as §2
LNCaP [8] = assay: Induction of apoptosis in human LNCAP cells assessed as decrease in procaspase-9 expression at 30 uM after 24 hrs by Western blot; method in brief: as §1
LNCaP [9] = assay: Induction of apoptosis in human LNCAP cells assessed as inhibition of AR mRNA transcription at 30 uM after 24 hrs by RT-PCR; method in brief: as §3
LNCaP [10] = assay: Induction of apoptosis in human LNCAP cells assessed as increase in mitochondrial cytochrome C release at 30 uM after 24 hrs by Western blot; method in brief: as §1
LNCaP [11] = assay: Induction of apoptosis in human LNCAP cells assessed as DNA fragmentation at 30 uM by TUNEL assay
Method in brief: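 Cells were treated for the indicated times, then fixed and permeabilized. They were stained with fluorescent TUNEL reagent and analysed by flow cytometry for DNA fragmentation.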

LNCaP [12] = assay: Induction of apoptosis in human LNCAP cells assessed as inhibition of PSA mRNA transcription at 30 uM after 24 hrs by RT-PCR in presence of DHT; method in brief: as §3
LNCaP [13] = assay: Induction of apoptosis in human LNCAP cells assessed as inhibition of PSA mRNA transcription at 30 uM after 24 hrs by RT-PCR; method in brief: as §3
LNCaP [14] = assay: Induction of apoptosis in human LNCAP cells assessed as PARP cleavage at 30 uM after 24 hrs by Western blot; method in brief: as §1
LNCaP [15] = assay: Induction of apoptosis in human LNCAP cells assessed as inhibition of AR protein expression at 30 uM by Western blot; conditions: TDE = time-dependent effect
LNCaP [16] = assay: Induction of apoptosis in human LNCAP cells assessed as decrease in Bcl-XL levels at 30 uM after 24 hrs by Western blot; method in brief: as §1
LNCaP [17] = assay: Induction of apoptosis in human LNCAP cells assessed as procaspase-8 cleavage at 30 uM by Western blot; conditions: TDE = time-dependent effect; method in brief: as §1
LNCaP [18] = assay: Cell cycle arrest in human LNCAP cells assessed as accumulation at subG1 phase at 30 uM by flow cytometry; conditions: TDE = time-dependent effect
Method in brief: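 LNCaP cells exposed for various times, then fixed nuclei stained with propidium iodide. DNA content read by flow cytometry, 10,000 nuclei per sample. Sub-G1 fraction reported as means ± SD of three separate experiments.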

Measured: Activity

C/C=C(\Cc1ccccc1)C(=O)CC(O)CCO (stereo not drawn)
active: LNCaP [1] | LNCaP [2] | LNCaP [3] tde | LNCaP [4] | LNCaP [5] | LNCaP [6] | LNCaP [7] | LNCaP [8] | LNCaP [9] | LNCaP [10] | LNCaP [11] | LNCaP [12] | LNCaP [13] | LNCaP [14] | LNCaP [15] tde | LNCaP [16] | LNCaP [17] tde | LNCaP [18] tde
